The values below come from ChEMBL document CHEMBL3526074, “Effects of the CYP2B6*6 allele on catalytic properties and inhibition of CYP2B6 in vitro: implication for the mechanism of reduced efavirenz metabolism and other CYP2B6 substrates in vivo” (Drug Metab Dispos, 2012).

The structures appear in SMILES notation.

What all share (assay type): ADME
Series [1] is described as follows: Inhibition of CYP2B6 variant in human liver microsomes harboring CYP2B6*1/*1 genotype assessed as 8-hydroxyefavirenz formation using efavirenz as substrate after 15 mins by LC/MS/MS analysis.
The nature of series [2]: Inhibition of CYP2B6 variant in human liver microsomes harboring CYP2B6*6/*6 genotype assessed as 8-hydroxyefavirenz formation using efavirenz as substrate after 15 mins by LC/MS/MS analysis.
Series [3] is described as follows: Drug metabolism in microsomes expressing CYP2B6.1 (unknown origin) assessed as enzyme-mediated 8-hydroxyefavirenz metabolite formation measured per pmol of P450 after 15 mins by HPLC/UV system in absence of Cyt b5 coexpression. The following applies: human, 0.25 h. The essentials:
(§1)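 Microsomes with cDNA-expressed CYP2B6.1 or CYP2B6.6 plus POR, no Cyt b5 (15 pmol P450). Efavirenz 1–200 µM in 200 mM phosphate pH 7.4 with NADPH-regenerating system, 15 min at 37°C. 8-hydroxyefavirenz by HPLC, rate per pmol P450.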

Series [4] can be described thus: Drug metabolism in human liver microsomes harboring CYP2B6*1/*1 genotype assessed as CYP2B6 variant-mediated 8-hydroxyefavirenz metabolite formation after 15 mins by LC/MS/MS analysis. The following applies: 0.25 h. In outline:
(§2)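 Genotyped human liver microsomes (5 donors per genotype), 0.25 mg/ml, with efavirenz 1–200 µM in 200 mM potassium phosphate pH 7.4. Prewarmed 5 min at 37°C, started with NADPH-regenerating system, 15 min, stopped on ice with acetonitrile. 8-hydroxyefavirenz measured by LC/MS/MS, duplicate incubations. Km and Vmax from single-site Michaelis-Menten nonlinear fit; Clint = Vmax/Km; mean ± S.D. across 5 HLMs.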

The nature of series [5]: Drug metabolism in microsomes expressing CYP2B6.1 (unknown origin) assessed as enzyme-mediated 8-hydroxyefavirenz metabolite formation measured per pmol of P450 after 15 mins by HPLC/UV system in presence of Cyt b5 coexpression. The conditions noted are these: human, 0.25 h. The essentials: (§3)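 cDNA-expressed CYP2B6.1 or CYP2B6.6 microsomes coexpressing POR and Cyt b5 (15 pmol), with efavirenz 1–200 µM, NADPH-regenerating system and pH 7.4 phosphate buffer, 15 min at 37°C. 8-hydroxyefavirenz by HPLC, rate per pmol P450. Kinetic constants from single-site Michaelis-Menten fit; three replicates, mean ± S.D.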

Series [6] can be described thus: Drug metabolism in human liver microsomes harboring CYP2B6*6/*6 genotype assessed as CYP2B6 variant-mediated 8-hydroxyefavirenz metabolite formation after 15 mins by LC/MS/MS analysis. The conditions noted are these: 0.25 h. In outline: as §2
Series [7] can be described thus: Drug metabolism in microsomes expressing CYP2B6.6 (unknown origin) assessed as enzyme-mediated 8-hydroxyefavirenz metabolite formation after 15 mins by HPLC/UV system in absence of Cyt b5 coexpression. The conditions noted are these: human, 0.25 h. In outline: as §1
A short description of series [8]: Drug metabolism in human liver microsomes harboring CYP2B6*1/*1 genotype assessed as CYP2B6 variant-mediated 8-hydroxyefavirenz metabolite formation measured per mg protein after 15 mins by LC/MS/MS analysis. The conditions noted are these: 0.25 h. The essentials: as §2
Series [9] can be described thus: Drug metabolism in human liver microsomes harboring CYP2B6*6/*6 genotype assessed as CYP2B6 variant-mediated 8-hydroxyefavirenz metabolite formation measured per mg protein after 15 mins by LC/MS/MS analysis. The following applies: 0.25 h. The essentials:
as §2

Series [10] is described as follows: Drug metabolism in microsomes expressing CYP2B6.1 (unknown origin) assessed as enzyme-mediated 8-hydroxyefavirenz metabolite formation after 15 mins by HPLC/UV system in absence of Cyt b5 coexpression. The following applies: human, 0.25 h. The essentials: as §1
The nature of series [11]: Drug metabolism in microsomes expressing CYP2B6.6 (unknown origin) assessed as enzyme-mediated 8-hydroxyefavirenz metabolite formation measured per pmol of P450 after 15 mins by HPLC/UV system in absence of Cyt b5 coexpression. The following applies: human, 0.25 h. The essentials: as §1
Series [12] is described as follows: Drug metabolism in human liver microsomes harboring CYP2B6*1/*6 genotype assessed as CYP2B6 variant-mediated 8-hydroxyefavirenz metabolite formation measured per mg protein after 15 mins by LC/MS/MS analysis. The following applies: 0.25 h. In outline:
as §2

Series [13] can be described thus: Drug metabolism in human liver microsomes harboring CYP2B6*1/*6 genotype assessed as intrinsic clearance for CYP2B6 variant-mediated 8-hydroxyefavirenz metabolite formation measured per mg protein after 15 mins by LC/MS/MS analysis. The following applies: 0.25 h. In outline: as §2
Series [14] is described as follows: Drug metabolism in microsomes expressing CYP2B6.6 (unknown origin) assessed as enzyme-mediated 8-hydroxyefavirenz metabolite formation after 15 mins by HPLC/UV system in presence of Cyt b5 coexpression. The following applies: human, 0.25 h. In outline:
as §3

The nature of series [15]: Drug metabolism in human liver microsomes harboring CYP2B6*6/*6 genotype assessed as intrinsic clearance for CYP2B6 variant-mediated 8-hydroxyefavirenz metabolite formation measured per mg protein after 15 mins by LC/MS/MS analysis. The conditions noted are these: 0.25 h. In outline: as §2
A short description of series [16]: Drug metabolism in microsomes expressing CYP2B6.6 (unknown origin) assessed as enzyme-mediated 8-hydroxyefavirenz metabolite formation measured per pmol of P450 after 15 mins by HPLC/UV system in presence of Cyt b5 coexpression. The following applies: human, 0.25 h. In outline:
as §3

Series [17] is described as follows: Drug metabolism in human liver microsomes harboring CYP2B6*1/*6 genotype assessed as CYP2B6 variant-mediated 8-hydroxyefavirenz metabolite formation after 15 mins by LC/MS/MS analysis. The following applies: 0.25 h. In outline: as §2
The nature of series [18]: Drug metabolism in human liver microsomes harboring CYP2B6*1/*1 genotype assessed as intrinsic clearance for CYP2B6 variant-mediated 8-hydroxyefavirenz metabolite formation measured per mg protein after 15 mins by LC/MS/MS analysis. The following applies: 0.25 h. The essentials:
as §2

Series [19] can be described thus: Drug metabolism in microsomes expressing CYP2B6.1 (unknown origin) assessed as enzyme-mediated 8-hydroxyefavirenz metabolite formation after 15 mins by HPLC/UV system in presence of Cyt b5 coexpression. The conditions noted are these: human, 0.25 h. In outline: as §3
Series [20] in a line: Inhibition of CYP2B6 variant in human liver microsomes harboring CYP2B6*1/*6 genotype assessed as 8-hydroxyefavirenz formation using efavirenz as substrate after 15 mins by LC/MS/MS analysis.

In the case of `COC(=O)[C@H](c1ccccc1Cl)N1CCc2sccc2C1` [CLOPIDOGREL], the IC50 in [1] was determined as 140 nM; in [2] it was 50 nM.

For the compound `O=C1Nc2ccc(Cl)cc2[C@@](C#CC2CC2)(C(F)(F)F)O1` [EFAVIRENZ], the Vmax is 1.21 pmol/min in series [3]; 1.02 pmol/min in series [5]; 87.1 pmol/min in series [8]; 25 pmol/min in series [9]; 1.61 pmol/min in series [11]; 100.6 pmol/min in series [12]. Also, the Vmax in series [16] is given as 0.95 pmol/min. Also, the Km in series [4] was found to be 11.2 µM; in series [6], 24 µM; in [7] it was 8.8 µM; in series [10] it was 3.2 µM; in series [14], 6.2 µM; in series [17], 15.2 µM. Also, the Michaelis-Menten constant (Km) in [19] was 3.4 µM. Further, the CLH in series [13] is 6.4 µL/min/mg; in [15], 2.4 µL/min/mg; in series [18], 14.5 µL/min/mg.

As for `C[C@@H](c1ncncc1F)[C@](O)(Cn1cncn1)c1ccc(F)cc1F` [VORICONAZOLE], the Ki in series [20] is 1550 nM. For the same compound, the 50% inhibitory concentration (IC50) in [1] amounted to 400 nM; in series [2], 160 nM.
